{"source": "ChEMBL document CHEMBL4364350", "about": "“Use of a fluorescence assay to determine relative affinities of semisynthetic aminoglycosides to small RNAs representing bacterial and mitochondrial A sites” (Bioorg Med Chem, 2019)", "key": {"[1]": {"assay": "Binding affinity to 5'-fluorescein-tagged Escherichia coli ribosomal A site wt-bac duplex RNA incubated for 2 mins by fluorescence spectrophotometric analysis", "procedure,_shortened": "(§1)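 The 5'-fluorescein-labelled strand was set to 1 μM in binding buffer (10 mM HEPES pH 7.4, 150 mM NaCl, 3 mM Na2EDTA). The complementary strand was annealed at 95 °C for 1 min, then cooled slowly overnight. Aminoglycoside was added in 12–15 aliquots of 2 μL, each followed by 2 min incubation. Excitation 490 nm; 520 nm emission was volume-corrected. Fraction bound was fitted to a quadratic equation for apparent Kd, from three independent trials.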"}, "[2]": {"assay": "Binding affinity to 5'-fluorescein-tagged human mitochondrial ribosomal A site wt-duplex RNA incubated for 2 mins by fluorescence spectrophotometric analysis", "procedure,_shortened": "as §1"}, "[3]": {"assay": "Binding affinity to 5'-fluorescein-tagged human mitochondrial ribosome A site mutant duplex RNA incubated for 2 mins by fluorescence spectrophotometry analysis", "procedure,_shortened": "as §1"}, "[4]": {"target": "Bacterial 70S ribosome", "assay": "Anti-ribosomal activity against bacterial 70S hybrid ribosomes assessed as inhibition of cell-free translation incubated for 35 mins by dual luciferase reporter assay", "assay_type": "subcellular, Bacteria"}, "[5]": {"test_system": "Escherichia coli", "assay": "Antibacterial activity against Escherichia coli AG001 incubated for overnight by broth microdilution assay", "assay_type": "functional"}, "[6]": {"assay": "Anti-ribosomal activity against human-bacterial hybrid ribosome containing human mitochondrial ribosome A site harboring A1555G mutant 12s rRNA assessed as inhibition of cell-free translation by dual luciferase reporter assay"}, "[7]": {"assay": "Anti-ribosomal activity against human-bacterial hybrid ribosome containing human mitochondrial ribosome A site harboring wild type 12s rRNA assessed as inhibition of cell-free translation by dual luciferase reporter assay"}, "[8]": {"assay": "Selectivity ratio of IC50 for anti-ribosomal activity against human-bacterial hybrid ribosome containing human mitochondrial ribosome A site harboring wild type 12s rRNA to IC50 for anti-ribosomal activity against bacterial 70S hybrid ribosomes"}, "[9]": {"test_system": "human mitochondrial ribosomal A site (wild type) RNA", "assay": "Selectivity ratio of Kd for 5'-fluorescein-tagged human mitochondrial ribosomal A site wt-duplex RNA to Kd for 5'-fluorescein-tagged Escherichia coli ribosomal A site wt-bac duplex RNA", "assay_type": "toxicity"}, "[10]": {"assay": "Selectivity ratio of IC50 for anti-ribosomal activity against human-bacterial hybrid ribosome containing human mitochondrial ribosome A site harboring A1555G mutant 12s rRNA to IC50 for anti-ribosomal activity against bacterial 70S hybrid ribosomes"}, "[11]": {"test_system": "human mitochondrial ribosome A site (mutant) RNA", "assay": "Selectivity ratio of Kd for 5'-fluorescein-tagged human mitochondrial ribosome A site mutant duplex RNA to Kd for 5'-fluorescein-tagged Escherichia coli ribosomal A site wt-bac duplex RNA", "assay_type": "toxicity"}, "[12]": {"test_system": "Escherichia coli", "assay": "Potency index, ratio of paromomycin Kd to compound Kd for 5'-fluorescein-tagged Escherichia coli ribosomal A site wt-bac duplex RNA incubated for 2 mins by fluorescence spectrophotometric analysis"}, "[13]": {"test_system": "Escherichia coli", "assay": "Binding affinity to 5'-fluorescein-tagged Escherichia coli ribosomal A site wt-bac duplex RNA assessed as conformational change in RNA by measuring decrease in fluorescence intensity incubated for 2 mins by fluorescence spectrophotometric analysis", "procedure,_shortened": "as §1"}, "[14]": {"assay": "Binding affinity to 5'-fluorescein-tagged bacterial ribosomal A site 27-nucleotide hairpin RNA construct by fluorescence analysis", "design": "species or system Bacteria"}}, "data": [{"compound": "CCC[C@H]1[C@H](O)[C@@H](N)[C@@H](O[C@H]2[C@H](O[C@@H]3O[C@H](CO)[C@@H](O[C@H]4O[C@@H](CN)[C@@H](O)[C@H](O)[C@H]4N)[C@H]3O)[C@@H](O)[C@H](N)C[C@@H]2N)O[C@@H]1CO", "values": [{"measurement": "Kd", "setting": "[1]", "value": 2, "unit": "nM"}, {"measurement": "Kd", "setting": "[2]", "value": 26900, "unit": "nM"}, {"measurement": "Kd", "setting": "[3]", "value": 5800, "unit": "nM"}, {"measurement": "IC50", "setting": "[4]", "value": 46.7, "unit": "nM"}, {"measurement": "MIC", "setting": "[5]", "value": 2, "unit": "µg/mL"}, {"measurement": "IC50", "setting": "[6]", "value": 51, "unit": "µg/mL"}, {"measurement": "IC50", "setting": "[7]", "value": 167, "unit": "µg/mL"}, {"measurement": "Ratio IC50", "setting": "[8]", "value": 5570}, {"measurement": "selectivity ratio", "setting": "[9]", "value": 13400}, {"measurement": "Ratio IC50", "setting": "[10]", "value": 1730}, {"measurement": "selectivity ratio", "setting": "[11]", "value": 2900}, {"measurement": "Ratio", "setting": "[12]", "value": 2.5}]}, {"compound": "NC[C@@H]1O[C@H](O[C@H]2[C@@H](O)[C@H](O[C@@H]3[C@@H](O)[C@H](N)C[C@H](N)[C@H]3O[C@H]3O[C@H](CO)[C@@H](O)[C@H](O)[C@H]3N)O[C@@H]2CO)[C@H](N)[C@@H](O)[C@@H]1O", "note": "[PAROMOMYCIN]", "values": [{"measurement": "Kd", "setting": "[1]", "value": 5, "unit": "nM"}, {"measurement": "Kd", "setting": "[2]", "value": 6500, "unit": "nM"}, {"measurement": "Kd", "setting": "[3]", "value": 2800, "unit": "nM"}, {"measurement": "MIC", "setting": "[5]", "value": 4, "unit": "µg/mL"}, {"measurement": "IC50", "setting": "[6]", "value": 6, "unit": "µg/mL"}, {"measurement": "IC50", "setting": "[7]", "value": 51, "unit": "µg/mL"}, {"measurement": "Ratio IC50", "setting": "[8]", "value": 1700}, {"measurement": "selectivity ratio", "setting": "[9]", "value": 1300}, {"measurement": "Ratio IC50", "setting": "[10]", "value": 200}, {"measurement": "selectivity ratio", "setting": "[11]", "value": 560}]}, {"compound": "NC[C@@H]1O[C@H](O[C@H]2[C@@H](O)[C@H](O[C@@H]3[C@@H](O)[C@H](N)C[C@H](N)[C@H]3O[C@H]3O[C@H](CN)[C@@H](O)[C@H](O)[C@H]3N)O[C@@H]2CO)[C@H](N)[C@@H](O)[C@@H]1O", "note": "[FRAMYCETIN]", "values": [{"measurement": "Kd", "setting": "[1]", "value": 1, "unit": "nM"}, {"measurement": "Kd", "setting": "[2]", "value": 1100, "unit": "nM"}, {"measurement": "Kd", "setting": "[3]", "value": 100, "unit": "nM"}, {"measurement": "Ratio IC50", "setting": "[8]", "value": 200}, {"measurement": "selectivity ratio", "setting": "[9]", "value": 1100}, {"measurement": "Ratio IC50", "setting": "[10]", "value": 20}, {"measurement": "selectivity ratio", "setting": "[11]", "value": 100}, {"measurement": "inhibition", "setting": "[13]", "value": 20, "unit": "%"}, {"measurement": "Kd", "setting": "[14]", "value": 5, "unit": "nM"}]}, {"compound": "CCO[C@H]1[C@H](O)[C@@H](N)[C@@H](O[C@H]2[C@H](O[C@@H]3O[C@H](CO)[C@@H](O[C@H]4O[C@@H](CN)[C@@H](O)[C@H](O)[C@H]4N)[C@H]3O)[C@@H](O)[C@H](N)C[C@@H]2N)O[C@@H]1CO", "values": [{"measurement": "Kd", "setting": "[1]", "value": 30, "unit": "nM"}, {"measurement": "Kd", "setting": "[2]", "value": 12800, "unit": "nM"}, {"measurement": "Kd", "setting": "[3]", "value": 8600, "unit": "nM"}, {"measurement": "IC50", "setting": "[4]", "value": 124, "unit": "nM"}, {"measurement": "MIC", "setting": "[5]", "value": 16, "unit": "µg/mL"}, {"measurement": "IC50", "setting": "[6]", "value": 120, "unit": "µg/mL"}, {"measurement": "IC50", "setting": "[7]", "value": 97, "unit": "µg/mL"}, {"measurement": "Ratio IC50", "setting": "[8]", "value": 1210}, {"measurement": "selectivity ratio", "setting": "[9]", "value": 427}, {"measurement": "Ratio IC50", "setting": "[10]", "value": 1500}, {"measurement": "selectivity ratio", "setting": "[11]", "value": 287}]}]}
